According to ChEMBL document CHEMBL1131456, “Synthesis, pharmacological characterization, and quantitative structure-activity relationship analyses of 3,7,9,9-tetraalkylbispidines: derivatives with specific bradycardic activity” (J Med Chem, 1998):

Experiments:
[1] = species: Cavia porcellus; test: Score value indicates selectivity versus the decrease in force of contraction; assay type: functional
[2] = species: Cavia porcellus; test: Score point for the selectivity versus additional effect FRP.; assay type: functional
[3] = species: Cavia porcellus; test: Score value indicates decrease of the sinus rate; assay type: functional
[4] = species: Cavia porcellus; test: Sum of the scores of decrease of the sinus rate and selectivity versus the decrease in force of contraction; assay type: functional
[5] = species: Rattus norvegicus; test: Score point for the selectivity versus additional effect R&T interval.; assay type: functional
[6] = species: Cavia porcellus; test: In vitro activity in guinea pig atria as the functional refractory period (FRP), which is the shortest interval between a double stimulus causing a double contraction.
Method in brief: (§1)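 Isolated guinea pig atria in oxygenated buffer at 35 °C. Right atria beat spontaneously; left atria were paced at 2 Hz with 1 ms rectangular pulses and isometric contractions were recorded. Cumulative concentration–response curves were run with up to five concentrations. EC75/EC125 is the concentration giving a 25% decrease/increase from the predrug value, reported as the geometric mean of individual ECs.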

[7] = system: Rattus norvegicus; test: In vivo activity in anesthetized rat was measured as the diastolic arterial pressure which provides information on the peripheral resistance of the cardiovascular system and selectivity regarding bradycardia; assay type: functional, Artery
Method in brief: (§2)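 Male Wistar rats (280–360 g) under urethane (1.25 g/kg ip), intubated and breathing spontaneously. Femoral arterial pressure was recorded with needle-electrode ECG, analysed every 30 s. Compound was given by continuous femoral-vein infusion at 0.1 mL/min, with concentration raised tenfold every 10 min (3 doses). ED75/ED125 is the dose giving a 25% decrease/increase from the predrug value, reported as the geometric mean of individual EDs.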

[8] = species: Cavia porcellus; test: In vitro activity in guinea pig atria was measured as rate of spontaneously beating right atrium (SR) which reflects the activity of the sinus node; assay type: functional; details: Cardiac atrium; method in brief: as §1
[9] = species: Cavia porcellus; test: Selectivity quotient (FRP125/SR75); assay type: functional
Method in brief: (§3)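 Atrial selectivity quotients were calculated from the guinea pig atrial EC values as F75/SR75 and FRP125/SR75.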

[10] = species: Rattus norvegicus; test: Selectivity quotient (R&T125/HR75)
[11] = species: Rattus norvegicus; test: Score value indicates desire effect on heart rate; assay type: functional
[12] = system: Rattus norvegicus; test: In vivo activity in anesthetized rat was measured as the R alpha T-interval of the rat ECG which reflects the time from ventricular excitation to recovery; assay type: functional, Cardiac ventricle; method in brief: as §2
[13] = species: Rattus norvegicus; test: Selectivity quotient (DAP125/HR75)
[14] = species: Cavia porcellus; test: In vitro activity in guinea pig atria was measured as the peak force of contraction (F) of a stimulated left atrium; assay type: functional; details: Cardiac atrium; method in brief: as §1
[15] = species: Rattus norvegicus; test: Total score (SS)
[16] = species: Rattus norvegicus; test: Score value indicates selectivity against the undesired effect on diastolic blood pressure; assay type: functional, Artery
[17] = species: Cavia porcellus; test: Selectivity quotient (F75/SR75); assay type: functional; method in brief: as §3
[18] = system: Rattus norvegicus; test: In vivo activity in anesthetized rat was measured as heart rate which provides information on in vivo bradycardic activity; assay type: functional; method in brief: as §2
[19] = Partition coefficient (logP); assay type: physicochemical; details: octanol/water; read-out: logP
Method in brief: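 Lipophilicity was measured by reversed-phase HPLC. Mobile phase was methanol/0.005 M phosphate buffer pH 4 (60/40) with 0.1% SDS and 0.1 M NaClO4, at 23.0 ± 0.5 °C, with UV detection at 205 nm.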

logP [19] | SMILES | Score [1] | Score [2] | Score [3] | Score [4] | Score [5] | EC125 [6] | ED125 [7] | EC75 [8] | Selectivity quotient [9] | Selectivity quotient [10] | Score [11] | ED125 [12] | Selectivity quotient [13] | EC75 [14] | total score (SS) [15] | Score [16] | Selectivity quotient [17] | ED75 [18]
3.53 | CCCC1(C)C2CN(C(C)C)CC1CN(C(C)C)C2 (stereo unspecified) | 0 | 3 | 5 | 5 | 5 | 2.63 µM | >36 µM/kg | 1.99 µM | 1.32 | 0.12 | 6 | 0.53 µM/kg | >8 | 211 µM | 5 | -1 | 106 | 4.5 µM/kg
4.51 | CCCC1(CCC)C2CN(C(C)C)CC1CN(C(C)C)C2 | -1 | 4 | 5 | 4 | 4 | 0.8 µM | 11 µM/kg | 2.18 µM | 0.37 | 0.28 | 5 | 1.8 µM/kg | 1.72 | 39.6 µM | 2 | -3 | 18.2 | 6.4 µM/kg
5.47 | CCCCCCN1CC2CN(CCCCCC)CC(C1)C21CCCC1 | -3 | 3 | 6 | 3 | 4 | 0.44 µM | 2.8 µM/kg | – | 0.51 | 0.4 | 3 | 5.6 µM/kg | 0.2 | 3.07 µM | -1 | -4 | 3.53 | 14 µM/kg
4.24 | CCCCN1CC2CN(CCCC)CC(C1)C21CCC1 | 0 | 3 | 6 | 6 | 5 | 0.63 µM | 0.6 µM/kg | 0.52 µM | 1.21 | 0.12 | 6 | 0.55 µM/kg | 0.13 | 56.1 µM | 1 | -5 | 108 | 4.7 µM/kg
3.88 | CCCCN1CC2CN(CCCC)CC(C1)C2(C)C | 0 | 4 | 4 | 4 | 5 | 1 µM | 0.2 µM/kg | 3 µM | 0.33 | 0.11 | 5 | 0.57 µM/kg | 0.04 | 104 µM | -1 | -6 | 35 | 5.3 µM/kg
4.29 | CC(C)CN1CC2CN(C(C)C)CC(C1)C21CCCCC1 | 0 | 3 | 5 | 5 | 5 | 1.54 µM | >41 µM/kg | 1 µM | 1.54 | 0.13 | 5 | 0.73 µM/kg | >7 | 35.5 µM | 4 | -1 | 35.5 | 5.7 µM/kg
3.42 | C=CCCN1CC2CN(CCCC)CC(C1)C2(C)C | 0 | 3 | 5 | 5 | 5 | 2.08 µM | 2.2 µM/kg | 1.21 µM | 1.72 | 0.12 | 5 | 0.7 µM/kg | 0.37 | 106 µM | 1 | -4 | 87.6 | 5.9 µM/kg
7.43 | C1CCC(CN2CC3CN(CC4CCCCC4)CC(C2)C32CCCCC2)CC1 | -6 | 6 | 3 | -3 | 3 | 0.62 µM | >61 µM/kg | 7.57 µM | 0.08 | 0.6 | 3 | 12 µM/kg | >3 | 2.65 µM | 1 | -2 | 0.35 | 20 µM/kg
